SMILES strings stand for the structures.

The data set is described as follows: Toxicity liver stage against HepG2, at 10uM. The conditions noted are these: human, HepG2-A16-CD81EGFP cells; read-out: INHIBITION
Further details: test concentration 10 uM, cell line HepG2-A16-CD81EGFP. The class given is cell-based. In short, it runs like this:
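Uninfected HepG2-A16-CD81EGFP cells, 3 × 10^3 per well, 1536-well, plated on prespotted compound at 10 μM final, parasite-free screening media added to match infected plates; puromycin 10 μM positive, DMSO 0.5% negative; run in parallel with 48 h PbLuc assay at 37 °C, 5% CO2; viability by CellTiter-Glo luminescence, normalized to controls.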
For the molecule `CCc1nnc2n1CCN(CC(=O)Nc1cc(C)nn1C)C2`, the cytotoxicity at 10 µM turned out to be 6.98%.
On to `CN(C(=O)c1cccnc1OCC(F)F)c1ccc2c(c1)CCO2`, for which the cytotoxicity at 10 µM was 3.47%.
To `Cc1cnn(C2CCCN(C(=O)c3c(C)oc(C)c3C)C2)c1` (configuration not stated) belongs 2.56%; to `CNc1nc(C(=O)N2CCN(c3cc(C)nc(C)c3)CC2)cs1`, 3.78%; to `c1cncc(N2CCO[C@H]3CN(CC4CCOC4)C[C@H]32)c1` (some centres not stated), -95.7%.
As for `COc1ncc(C2(O)CCN(Cc3ccccc3O)CC2)c(OC)n1`, the figure is 2.33%; as for `O=C(NCCn1ccnc1-c1cc2n(n1)CCNC2)c1ccncc1`, -2.66%.
Take `Cc1cc2c(N3CCC(N(C)Cc4cnn(C)c4)CC3)ncnc2s1`: the cytotoxicity at 10 µM is -1.13%.
`COc1ccccc1CC1CCCN1C(=O)c1cn[nH]c1C` (configuration not stated): the cytotoxicity at 10 µM was found to be 0.58%.
As for `Cc1ocnc1C(=O)N1CC[C@@]2(O)CCN(C(=O)N3CCCC3)C[C@H]2C1`, the figure is -7.96%; as for `CC(C)(C)CNC1(Cc2cc(C(C)(C)O)on2)COC1`, -6.11%; as for `c1cn2c(n1)CN(Cc1ccsc1)CC(Cn1cncn1)C2` (configuration not stated), -74.8%.
As for `CC(C)OCCCN1CCCC(c2nc3ccccc3n2C(C)C)C1` (configuration not stated), the figure is -4.06%; as for `Cc1cnn(CC2CCCN2c2ncnc3ccsc23)c1` (configuration not stated), 13.6%; as for `Cc1cc(CC(=O)NCC(O)COc2ccc(F)c(F)c2)n[nH]1` (configuration not stated), -7.66%.
As for `Cc1ccc(N2CC[C@@H]3[C@@H]2CCN3C(=O)Cc2cccs2)nn1`, the figure is -99.8%; as for `COCCC(=O)N1CCCC2(CCC(=O)N(CCc3c[nH]cn3)C2)C1` (configuration not stated), -3.76%; as for `O=C(Cc1ccc2c(c1)OCCO2)N1CCN(c2cnccn2)CC1`, -11.8%.
Regarding `O=C1CCCc2cc(-c3csc(CCN4CCOC4=O)n3)ccc2N1`, the cytotoxicity at 10 µM was 0.196%.
As for `CC(Oc1ccc(F)cc1F)C(=O)N1CCC2(CCCO2)CC1` (configuration not stated), the figure is 2.24%.
As for `O=C(NCCc1nnc2n1CCC2)N1CCC2(CCCCC2)C1`, the figure is 14.7%; as for `COCCC1(CNC(=O)NC2CCCN(C)C2)CC1` (configuration not stated), -0.926%.
To `Cc1ccc(C(=O)NS(=O)(=O)c2cccc3cnccc23)c(=O)[nH]1` belongs -8.16%; to `O=C(CN1CCCC1Cn1cncn1)Nc1cccnc1` (configuration not stated), -14.6%.
As for `CNC(=O)c1ccc(S(=O)(=O)NCc2cccnc2N(C)C)cc1`, the cytotoxicity at 10 µM was determined as 1.59%.
As for `COc1ccncc1NCc1ccsc1`, the figure is 19%; as for `COc1ccc(Cl)cc1C(=O)NCCNc1cnccn1`, -8.35%; as for `COc1cccc(Cl)c1C(C(=O)O)N1CCC(Cn2cccn2)CC1` (configuration not stated), -12.5%.
Regarding `CCN1CCN(C2CCN(Cc3c(C)noc3C)CC2)C1=O`, the cytotoxicity at 10 µM is -7.85%.
As for `O=C(NC[C@@H]1CCCO1)c1cccnc1N1CCCC1c1ccccc1` (some centres not stated), the figure is 3.95%; as for `Cc1cc(CN(C2CC2)C(C)C(C)C)on1` (configuration not stated), -0.212%.
On to `CC(C)C1CN(C(=O)c2cc(=O)[nH]c(=O)[nH]2)CCC(=O)N1CC1CC1` (configuration not stated), for which the cytotoxicity at 10 µM came to 1.08%.
As for `c1cncc(COCC2CN(Cc3ccncc3)Cc3ccnn3C2)c1` (configuration not stated), the figure is -135%; as for `Cc1cccc(-c2noc(CN3CC(n4cc(C)cn4)C3)n2)c1`, -8.8%.
As for `CC(C)NC(=O)C1CCc2nnc(CNC(=O)c3ccc(Cl)cc3Cl)n21` (configuration not stated), the figure is 5.84%.
To `CC(CNC(=O)NCc1ccoc1)N1CCc2sccc2C1` (configuration not stated) belongs -4.8%; to `c1cncc(OCC2CC3(CCN(CC4CC4)CC3)CO2)c1` (configuration not stated), 4.95%; to `Cc1n[nH]c(C)c1CCCNCc1cn(CCC(N)=O)c2ccccc12`, 8.45%.
Turning to `O=C(c1c(F)cccc1F)N1CCC[C@@H]1Cn1c(=O)oc2ccccc21`, the cytotoxicity at 10 µM turned out to be 4.42%.
Regarding `Cc1ccc(Cl)cc1N1CCC(CNC(=O)Cn2cccn2)C1` (configuration not stated), the cytotoxicity at 10 µM was -6.72%.
Consider `Cc1ccccc1-n1cc(C2=CCN(CCn3cc[nH]c3=O)CC2)cn1`, for which the cytotoxicity at 10 µM came out at 16.5%.
As for `CC(=O)c1cccc(OCC(=O)NS(=O)(=O)c2ccc(C)s2)c1`, the figure is -8.29%.
To `Cc1cnn(CCNCc2nc(-c3ccccn3)no2)c1` belongs -8%; to `NC(=O)C1=NC2=NS(=O)(=O)c3ccccc3N2N1Cc1ccc(Cl)cc1`, 1.75%.
As for `CN(Cc1cc(-c2ccccc2)no1)C(=O)CNS(C)(=O)=O`, the figure is 0.0288%.
`Cc1cc(C)cc(OCC(=O)N2CCCC2)c1`: the cytotoxicity at 10 µM worked out at 5.04%.
In the case of `CN1CC2(CCCN(CCOCc3ccccc3)C2)OC1=O` (configuration not stated), the cytotoxicity at 10 µM was -10.4%.
As for `CC[C@@H](c1ccccc1)n1c(CN)n[nH]c1=O`, the figure is -4.34%; as for `CCN(C(=O)COC)C(c1ccc(Cl)cc1)c1ccccn1` (configuration not stated), -9.7%.
As for `COCCn1ccnc1-c1[nH]cnc1C`, the figure is -18.4%.
In the case of `CC(C)Nc1ccc2c(c1)C1(CCOCC1)C(=O)N2c1ccsc1`, the cytotoxicity at 10 µM amounted to 11%.
To `CCc1cc(N(C)Cc2nonc2C)nc(N2CCOCC2)n1` belongs -8.07%; to `COc1ccnc(N2CCN(C(=O)Cc3ccc(C)s3)CC2)n1`, 0.818%; to `CC1=C(CCN2C[C@H](O)[C@@H](N3CCOCC3)C2)C(C)(C)CCC1`, -0.128%.
As for `COc1ccnc(N2CCN(C(=O)CN3CCCC3=O)CC2)n1`, the figure is -5.21%.
As for `Cc1ccc(C(=O)N2CCCC(n3cncn3)C2)o1` (configuration not stated), the cytotoxicity at 10 µM came to 4.35%.
With `Cc1ccc2cccc(S(=O)(=O)N(C)CC3CCN(C)CC3)c2n1`, the cytotoxicity at 10 µM is -1.6%.
As for `NC(=O)Cn1cc(NC(=O)N2CCN(c3ccc(F)cc3)CC2)cn1`, the figure is -12.9%; as for `O=C(NCCOc1ccc2c(c1)OCO2)C1CC(=O)N(C2CC2)C1` (configuration not stated), -6.75%.
Take `CNC(=O)c1cccnc1N1CCN(C/C=C/c2ccccc2)CC1`: the cytotoxicity at 10 µM is -9.23%.
As for `COc1ccc(CCC2CCCN(C(=O)CCc3cc(O)no3)C2)cc1` (configuration not stated), the figure is -3.66%; as for `NCC1[C@H]2CN(Cc3cccc(Cl)c3)C[C@@H]12` (some centres not stated), -9.17%.
On to `CCCNC(=O)CSc1nnc2[nH]c(=O)cc(CC)n12`, for which the cytotoxicity at 10 µM was -17.3%.
As for `COCCCNc1ncnc2c1CCN(C(=O)CC1C=CCC1)CC2` (configuration not stated), the figure is 5.97%; as for `Cc1cc(C)n(C2CN(C(=O)Cn3c(C)cc(=O)c4ccccc43)C2)n1`, -5.56%; as for `CC(C)(C)NC(=O)CN1CCCC(c2ccc(C(=O)O)cc2)C1` (configuration not stated), -6.17%.
To `COC1CCN(C(=O)Nc2ccccc2)CC(=O)N(C)c2ccccc21` (configuration not stated) belongs 2.94%; to `O=C(c1sccc1-n1cnnn1)N1CCC2(CCCCC2)CC1`, 9.09%; to `CN(Cc1ccn[nH]1)C(=O)CCC(=O)NC1CCCC1`, 0.324%.
As for `CC(C)c1ccc(-c2nnn(CCNS(C)(=O)=O)n2)cc1`, the figure is -3.51%; as for `c1csc(-c2noc(CN3CCCC3Cn3cccn3)n2)c1` (configuration not stated), -12.7%.
Turning to `Cc1ccc(N2N=C(C(=O)O)S(=O)(=O)c3cccnc32)cc1`, the cytotoxicity at 10 µM was -8.87%.
To `CN(Cc1ccsc1)C(=O)COC(=O)c1cc(Cl)c[nH]1` belongs -3.73%.
As for `Cc1nnc(C2Cc3ccccc3CN2Cc2ncc(C(C)(C)C)o2)o1` (configuration not stated), the figure is 10%; as for `NC(=O)C1CCN(C(=O)CCn2ccc3ccc(Br)cc32)CC1`, -5.85%.
As for `COCCCN1CC2(CCN(C(=O)c3ccc(=O)n(C)c3)CC2)CC1=O`, the figure is -9.69%.
Consider `CN(C)CCN1CCCC12CCCN(C(=O)c1cccnc1)C2` (configuration not stated), for which the cytotoxicity at 10 µM was -0.95%.
As for `Cn1cc(CCNC(=O)N2CCCc3c(F)cccc32)cn1`, the cytotoxicity at 10 µM was found to be 14.3%.
As for `CC(CNC(=O)c1cccc(-n2cccn2)n1)Cn1ccnc1` (configuration not stated), the figure is 7.73%; as for `Cc1noc(C)c1C(=O)N1CCC2(CC(N(C)c3ccncn3)C2)C1` (configuration not stated), -5.94%; as for `CCN1CCC2(CC1)CN(C(C)=O)c1ccc(C)cc12`, 3.98%.
As for `Cc1cc(S(=O)(=O)N(CCO)C2CC2)ccc1F`, the figure is 0.866%.
Turning to `Cc1cnc(N2CCOC3(CCCN(c4ncccn4)C3)C2)nc1` (configuration not stated), the cytotoxicity at 10 µM was determined as 9.19%.
Take `CN(C)C(=O)c1cc2c(nc1NCC1CC1)CCN(CC1CC1)CC2`: the cytotoxicity at 10 µM amounted to 7.54%.
To `CN(C(=O)Cn1nc(-c2ccccc2Cl)ccc1=O)C1CCS(=O)(=O)C1` (configuration not stated) belongs 1.96%; to `CO[C@H]1CN(C(C)C)C[C@@H]1NC(=O)c1cc(-c2ccccc2F)n[nH]1`, -6.01%; to `CN(C)c1ncc2c(n1)CCCC2NC(=O)c1ccsc1` (configuration not stated), 10%.
To `COCC(=O)N1CCC(C(=O)Nc2ccc(C(C)=O)cc2)CC1` belongs 1.73%; to `Cc1n[nH]c(C2CN(CC(=O)NCCc3ccsc3)CCO2)n1` (configuration not stated), -0.524%; to `N#Cc1cccc(C(=O)N2CC(c3nc(-c4ccc[nH]c4=O)no3)C2)c1`, -4.13%.
To `COc1ccc(OCC(=O)NS(=O)(=O)c2ccc(Cl)s2)cc1` belongs 14.1%.
Take `CC(C)COC(C)C(=O)N1CCCCCC1` (configuration not stated): the cytotoxicity at 10 µM was determined as 1.31%.
`Cc1c(C(=O)N(C)CC(F)(F)F)nnn1-c1ccccc1Cl`: the cytotoxicity at 10 µM is -1.58%.
As for `COc1ccccc1CNC(=O)C(C)n1cc2c(n1)c(C)nn2C` (configuration not stated), the figure is 1.61%.
Consider `Cc1nc(-c2ccccc2)n(CC(=O)NC(C)C2CC2)n1` (configuration not stated), for which the cytotoxicity at 10 µM turned out to be 7.44%.
As for `CN(C)CC(=O)N1Cc2nnn(C)c2C(COCc2ccccn2)C1` (configuration not stated), the figure is 9.26%; as for `Cn1cc(C(=O)CC2CCCN2C(=O)c2ccc(Cl)o2)cn1` (configuration not stated), -4.57%.

For the origin of these results see ChEMBL document CHEMBL4513216, “Probing the Open Global Health Chemical Diversity Library for Multistage-Active Starting Points for Next-Generation Antimalarials” (ACS Infect Dis, 2020).
